This passage reports IC50 and inhibition results from ChEMBL document CHEMBL2331309, “2,3-Diarylpropenoic acids as selective non-steroidal inhibitors of type-5 17β-hydroxysteroid dehydrogenase (AKR1C3)” (Eur J Med Chem, 2013).

Positions count from the first letter of the chain named. The source made the active and inactive calls. The rule behind the calls is not given here.

The target in assay [1] is T1, Aldo-keto reductase family 1 member C3 (Homo sapiens, UniProt P42330).
T1 sequence (P42330 whole entry): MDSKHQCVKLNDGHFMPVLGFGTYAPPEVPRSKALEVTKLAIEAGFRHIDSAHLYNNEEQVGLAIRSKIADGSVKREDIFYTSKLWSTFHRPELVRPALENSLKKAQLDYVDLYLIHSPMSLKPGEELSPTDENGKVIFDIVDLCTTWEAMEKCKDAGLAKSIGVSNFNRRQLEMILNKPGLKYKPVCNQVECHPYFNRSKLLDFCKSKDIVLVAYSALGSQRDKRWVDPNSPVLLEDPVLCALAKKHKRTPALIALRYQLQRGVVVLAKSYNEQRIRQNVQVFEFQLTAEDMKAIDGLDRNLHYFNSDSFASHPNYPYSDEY
Description: Inhibition of recombinant AKR1C3 (unknown origin) assessed as decrease in oxidation of 1-acenaphthenol substrate by spectrophotometric analysis.

Assay [2] has as its target T2, Aldo-keto reductase family 1 member C2 (Homo sapiens) (UniProt P52895).
T2 sequence (whole entry): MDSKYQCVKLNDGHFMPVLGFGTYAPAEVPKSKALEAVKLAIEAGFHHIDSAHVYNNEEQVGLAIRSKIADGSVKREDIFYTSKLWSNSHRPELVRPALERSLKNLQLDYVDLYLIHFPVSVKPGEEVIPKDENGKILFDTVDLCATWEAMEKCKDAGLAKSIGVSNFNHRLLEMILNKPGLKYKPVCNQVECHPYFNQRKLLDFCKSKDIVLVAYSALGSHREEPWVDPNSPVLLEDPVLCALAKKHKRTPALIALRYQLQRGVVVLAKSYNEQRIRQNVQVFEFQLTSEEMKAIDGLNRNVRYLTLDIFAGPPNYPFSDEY
Description: Inhibition of recombinant AKR1C2 (unknown origin) assessed as decrease in oxidation of 1-acenaphthenol substrate at 100 uM by spectrophotometric analysis. The method in brief:
(§1)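 Single-point screen at 100 μM compound. Recombinant enzyme oxidizes 1-acenaphthenol with 2.3 mM NAD⁺ in 100 mM phosphate buffer pH 9.0, 0.005% Triton X-114, 5% DMSO. AKR1C1: 30 μM substrate (Km), 0.3 μM enzyme. AKR1C2: 50 μM substrate (Km), 0.2 μM enzyme. NADH formation read at 340 nm from initial velocities. Result given as % inhibition.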

The target of assay [3] is T3, Aldo-keto reductase family 1 member C1 (Homo sapiens) (UniProt Q04828).
T3 sequence (whole entry): T2 sequence (whole entry) with V38T, H47R, V54L, S87C, M151V, H170R, L172Q
Description: Inhibition of human recombinant AKR1C1 expressed in Escherichia coli assessed as decrease in oxidation of 1-acenaphthenol substrate at 100 uM by spectrophotometric analysis. The method, boiled down: as §1

Assay [4] has as its target T4, Aldo-keto reductase family 1 member C2 (Homo sapiens, UniProt P52895).
T4 sequence (P52895 whole entry): T2 sequence (whole entry)
As to the kind of experiment: Inhibition of recombinant AKR1C2 (unknown origin) assessed as decrease in oxidation of 1-acenaphthenol substrate by spectrophotometric analysis. The method in brief: (§2)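 IC50 measured for compounds giving over 50% inhibition at 100 μM. Assay uses 1-acenaphthenol oxidation with 2.3 mM NAD⁺ in pH 9.0 100 mM phosphate buffer with 0.005% Triton X-114 and 5% DMSO. AKR1C1 runs at 30 μM substrate and 0.3 μM enzyme; AKR1C2 at 50 μM substrate and 0.2 μM enzyme. Initial rates come from NADH at 340 nm. IC50 is read from log[inhibitor] versus % inhibition plots.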

Assay [5] concerns the target T5, Aldo-keto reductase family 1 member C1 (Homo sapiens, UniProt Q04828).
T5 sequence (Q04828 whole entry): T2 sequence (whole entry) with V38T, H47R, V54L, S87C, M151V, H170R, L172Q
As to the kind of experiment: Inhibition of human recombinant AKR1C1 expressed in Escherichia coli assessed as decrease in oxidation of 1-acenaphthenol substrate by spectrophotometric analysis. The method in brief: as §2

Consider `CS(=O)(=O)c1ccc(/C(=C\c2cccc(Cl)c2)C(=O)O)cc1`, for which the 50% inhibitory concentration (IC50) – broadly, the concentration needed to halve the response being measured – in assay [1] was 16.8 µM. For the same molecule, the inhibition (in general, the drop in the measured response relative to a control, in per cent) in assay [2] turned out to be 43%; in assay [3] it was 44.5%.

For the molecule `COc1ccc(/C=C(/C(=O)O)c2cc(OC)c(OC)c(OC)c2)cc1OC`, the results for the inhibition in assay [2] and in assay [3] were 0.6% and 6.1%, respectively.

`COc1cc(/C(=C\c2ccc3ccccc3c2)C(=O)O)cc(OC)c1OC`: the inhibition in assay [2] was 15.9%; in assay [3], 9.6%.

With `COc1ccc(/C=C(/C(=O)O)c2cc(OC)c(OC)c(OC)c2)cc1F`, the inhibition in assay [2] is 9.9%; in assay [3], -5.2%.

Take `CSc1ccc(-c2ccc(/C=C(/C(=O)O)c3ccc(S(C)(=O)=O)cc3)cc2)cc1`: the inhibition was 57.4% in assay [2] and 64.7% in assay [3].

Take `CS(=O)(=O)c1ccc(/C(=C\c2ccc(Cl)cc2)C(=O)O)cc1`: in assay [1], the half-maximal inhibitory concentration (IC50) is 10.8 µM. The inhibition in assay [2] was determined as 24.3%; in assay [3], 34.7%.

Take `CSc1ccc(/C=C(/C(=O)O)c2ccc(S(C)(=O)=O)cc2)cc1`: in assay [1], the concentration for half-maximal inhibition (IC50) was 5.8 µM. Moreover, the inhibition in assay [2] was 14.4%; in assay [3] it was 43.8%.

With `COc1ccc(/C=C(/C(=O)O)c2cccc3ccccc23)cc1OC`, the half-maximal inhibitory concentration (IC50) in assay [1] is 128 µM; in assay [4], 24.2 µM. In addition, the figures for the inhibition in assay [2] and in assay [3] were 77.8% and 29.4%, respectively.

Turning to `COc1cc(/C(=C\c2cccc3ccccc23)C(=O)O)cc(OC)c1OC`, the inhibition is 13.8% in assay [2] and 6.4% in assay [3].

Take `COc1ccc(/C=C(/C(=O)O)c2cc(OC)c(OC)c(OC)c2)cc1`: the inhibition in assay [2] stood at 4.3%; in assay [3], 15.1%.

For `COc1ccc(/C=C(/C(=O)O)c2ccc(S(C)(=O)=O)cc2)cc1`, the IC50 in assay [1] came out at 36.9 µM. Besides, the inhibition entry in assay [2] and in assay [3] was “inactive” throughout.

On to `CS(=O)(=O)c1ccc(/C=C(/C(=O)O)c2ccc(Cl)cc2)cc1`, for which the half-inhibitory concentration (IC50) in assay [1] amounted to 86.6 µM; in assay [4], 26.9 µM; in assay [5], 15.7 µM. Besides, the values for the inhibition in assay [2] and in assay [3] were 63.4% and 89.6%, respectively.

As for `CS(=O)(=O)c1ccc(/C(=C\c2ccc(C(F)(F)F)cc2)C(=O)O)cc1`, the IC50 in assay [1] was found to be 23.3 µM. For the same molecule, the inhibition in assay [2] worked out at 18.4%; in assay [3] it was 3.5%.

`COc1ccc(/C=C(/C(=O)O)c2ccc3ccccc3c2)cc1OC`: the IC50 in assay [1] worked out at 38.7 µM. Also, the inhibition in assay [2] was found to be 39.6%; in assay [3] it was 9.7%.

For `CS(=O)(=O)c1ccc(/C(=C\c2ccc(O)cc2)C(=O)O)cc1`, the inhibition result in assay [2] and in assay [3] was “inactive” throughout.

With `CC(=O)O[C@]1(C(C)=O)CC[C@H]2[C@@H]3C[C@H](C)C4=CC(=O)CC[C@]4(C)[C@H]3CC[C@@]21C` [MEDROXYPROGESTERONE ACETATE], the values for the half-inhibitory concentration (IC50) in assay [1], in assay [4] and in assay [5] were 0.3 µM, 4.1 µM and 1.8 µM, respectively.

As for `COc1cc(/C(=C\c2cccc(F)c2)C(=O)O)cc(OC)c1OC`, the IC50 in assay [4] is 77 µM. Further, the inhibition in assay [2] stood at 55.9%; in assay [3], 7.8%.

Consider `CSc1ccc(/C=C(/C(=O)O)c2ccccc2)cc1`, for which the half-maximal inhibitory concentration (IC50) in assay [1] is 30.2 µM; in assay [4], 41.2 µM; in assay [5] it was 12.3 µM. In addition, the inhibition in assay [2] amounted to 59.1%; in assay [3], 87%.

With `COc1ccc(/C=C(/C(=O)O)c2cc(OC)c(OC)c(OC)c2)cc1OC(C)=O`, the results for the inhibition in assay [2] and in assay [3] were 3.2% and 8%, respectively.

For the molecule `CS(=O)(=O)c1ccc(/C=C(/C(=O)O)c2cccc(Cl)c2)cc1`, the IC50 in assay [1] amounted to 76.7 µM; in assay [4], 23.1 µM; in assay [5], 19.3 µM. Also, the inhibition was determined as 66.4% in assay [2] and 75.9% in assay [3].

`CS(=O)(=O)c1ccc(/C=C(/C(=O)O)c2ccc3c(c2)OCO3)cc1`: the figures for the inhibition in assay [2] and in assay [3] were 24.2% and 45.2%, respectively.

Consider `Cc1ccc(/C=C(/C(=O)O)c2ccc(S(C)(=O)=O)cc2)cc1`, for which the IC50 in assay [1] stood at 13.4 µM. Moreover, the inhibition in assay [2] stood at 1.1%. Besides, in assay [3], the inhibition entry is “inactive”.

For the molecule `CC(=O)NS(=O)(=O)c1ccc(/C=C(/C(=O)O)c2ccc(S(C)(=O)=O)cc2)cc1`, the inhibition in assay [2] was determined as 10.6%; in assay [3], 5.9%.

As for `COc1cc(/C(=C\c2cccc(OC(C)=O)c2)C(=O)O)cc(OC)c1OC`, the inhibition is 27% in assay [2] and 40% in assay [3].

Turning to `CS(=O)(=O)c1ccc(/C(=C\c2cccc(F)c2)C(=O)O)cc1`, in assay [1], the IC50 was 38.9 µM. Also, the inhibition was 27% in assay [2] and 15.4% in assay [3].

As for `CS(=O)(=O)c1ccc(/C(=C\c2cccc(O)c2)C(=O)O)cc1`, the inhibition entry in assay [2] and in assay [3] was “inactive” in each case.

For the molecule `CS(=O)(=O)c1ccc(/C(=C\c2ccc(O)c(O)c2)C(=O)O)cc1`, in assay [1], the 50% inhibitory concentration (IC50) was found to be 33.1 µM. Further, the inhibition in assay [2] amounted to 27.2%; in assay [3], 46.5%.

Turning to `CS(=O)(=O)c1ccc(/C(=C\c2ccc(F)cc2)C(=O)O)cc1`, the half-maximal inhibitory concentration (IC50) in assay [1] turned out to be 43.1 µM. Moreover, the inhibition in assay [2] was 9.2%; in assay [3], 21%.

Take `CS(=O)(=O)c1ccc(/C(=C\c2cccc(Br)c2)C(=O)O)cc1`: the half-maximal inhibitory concentration (IC50) amounted to 13.6 µM in assay [1] and 74.3 µM in assay [4]. The results for the inhibition in assay [2] and in assay [3] were 58.3% and 34.8%, respectively.

In the case of `CSc1ccc(/C=C(/C(=O)O)c2ccc(Cl)cc2)cc1`, the IC50 stood at 8.3 µM in assay [1], 27.3 µM in assay [4] and 6.6 µM in assay [5]. The values for the inhibition in assay [2] and in assay [3] were 75.2% and 88.1%, respectively.

With `COc1ccc(/C=C(/C(=O)O)c2cc(OC)c(OC)c(OC)c2)cc1O`, in assay [1], the IC50 worked out at 121 µM. The inhibition in assay [2] was 20.6%; in assay [3] it was 14.4%.

As for `CS(=O)(=O)c1ccc(/C=C(/C(=O)O)c2ccc(S(C)(=O)=O)cc2)cc1`, in assay [1], the half-inhibitory concentration (IC50) came to 51 µM. Besides, the inhibition entry in assay [2] and in assay [3] was “inactive” in each case.

Turning to `CC(=O)NS(=O)(=O)c1ccc(/C=C(/C(=O)O)c2ccccc2)cc1`, the IC50 came to 25.2 µM in assay [4] and 8.7 µM in assay [5]. Moreover, the inhibition was 87.3% in assay [2] and 97.8% in assay [3].

For `CCc1ccc(/C=C(/C(=O)O)c2ccc(S(C)(=O)=O)cc2)cc1`, the IC50 in assay [1] is 13.6 µM. In addition, the inhibition result in assay [2] and in assay [3] was “inactive” throughout.

Consider `O=C(O)/C(=C/c1ccccc1)c1ccccc1`, for which the inhibition in assay [2] is 47.5%; in assay [3], 90.1%. The IC50 in assay [5] worked out at 7.9 µM.

With `CS(=O)(=O)c1ccc(/C=C(/C(=O)O)c2ccc(F)cc2)cc1`, the figures for the concentration for half-maximal inhibition (IC50) in assay [4] and in assay [5] were 44.6 µM and 23.3 µM, respectively. Further, the results for the inhibition in assay [2] and in assay [3] were 69.7% and 86.1%, respectively.

`COc1cc(/C=C(/C(=O)O)c2ccc(S(C)(=O)=O)cc2)cc(OC)c1OC`: the inhibition result in assay [2] and in assay [3] was “inactive” in each case.

Turning to `CS(=O)(=O)c1ccc(/C(=C\c2ccc(Br)cc2)C(=O)O)cc1`, the half-inhibitory concentration (IC50) in assay [1] was determined as 4.9 µM. In addition, the inhibition in assay [2] came to 19.2%; in assay [3] it was 28.7%.

For the molecule `CS(=O)(=O)c1ccc(/C(=C\c2ccccc2)C(=O)O)cc1`, in assay [1], the IC50 was determined as 69.8 µM. Besides, the inhibition in assay [2] was 27.3%; in assay [3] it was 26.3%.
